Data on ten molecules can be found in article PMC8859974 (Journal of medicinal chemistry, 2019).

Where only a bound is given, the exact number is not on record here.

The subject of series [1] is bFGF-induced angiogenesis. The conditions noted are these: oral or intraperitoneal administration; cited from earlier work.
Series [2] concerns the target T1, PA-CMG2 interaction (Homo sapiens, UniProt P58335, C175A/R40C).
T1 sequence (P58335 40-217 R40C/C175A): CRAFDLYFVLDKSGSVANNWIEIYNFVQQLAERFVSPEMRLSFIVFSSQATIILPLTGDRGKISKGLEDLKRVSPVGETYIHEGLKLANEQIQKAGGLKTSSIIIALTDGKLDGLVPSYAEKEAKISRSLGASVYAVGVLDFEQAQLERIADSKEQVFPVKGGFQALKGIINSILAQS
The conditions noted are these: cited from earlier work.

Series [3] is classed as in vivo, mice.
For series [4], the system named is EA.hy926 cells. Description: CellASIC microfluidic chemotactic endothelial cell migration. The conditions noted are these: Homo sapiens, EA.hy 926, 12 h, read-out: Best fit IC50, chemotactic endothelial cell migration. It counts as cell-based.
The target in series [5] is T1, PA-CMG2 interaction. Description: CMG2-PA FRET assay. It is filed as binding. The following applies: for inhibitory effect on CMG2-PA interaction (in words): FRET assay. Put shortly: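 After AF546 dispensing, 32 nM PA-AF488 solution was added and the mix incubated 4 h. Excitation 485 nm; emission 535 and 595 nm. Artifact-filtered Em595/Em535 FRET ratio was converted to % inhibition against an interaction control (100%) and an EDTA no-interaction control (0%).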

Turning to `O=C(OC[C@H]1O[C@@H](OC(=O)c2cc(O)c(O)c(O)c2)[C@H](OC(=O)c2cc(O)c(O)c(O)c2)[C@@H](OC(=O)c2cc(O)c(O)c(O)c2)[C@@H]1OC(=O)c1cc(O)c(O)c(O)c1)c1cc(O)c(O)c(O)c1` [compound 1, 1,2,3,4,6-penta-O-galloyl-ß-D-glucopyranose], the “angiogenesis in the mouse corneal micropocket assay” value in series [1] is recorded as “inhibits angiogenesis”. For the same molecule, in series [2], the “IC50 of binding to CMG2” value is “submicromolar”.
On to `O=C(OC[C@H]1O[C@@H](OC(=O)c2cc(O)c(O)c(O)c2)[C@@H](OC(=O)c2cc(O)c(O)c(O)c2)[C@@H](OC(=O)c2cc(O)c(O)c(O)c2)[C@@H]1OC(=O)c1cc(O)c(O)c(O)c1)c1cc(O)c(O)c(O)c1` [compound 8, 1,2,3,4,6-penta-O-galloyl-β-D-mannopyranose], for which, in series [3] (10 mg/kg intraperitoneally, compared to vehicle-treated control animals), the weight loss result was “no significant weight loss”. Further, the “signs of toxicity (weight loss, hunched posture, behavioral abnormalities)” value in series [3] (treated mice) is “no obvious signs of toxicity”. Further, the IC50 in series [4] turned out to be 365 ± 129 nM. Also, the “affinity for CMG2 relative to the glucose prototype PGG” value in series [5] (FRET based binding assay) is on record as “up to 10 x”.
Turning to `O=C(O[C@@H]1OC[C@@H](OC(=O)c2cc(O)c(O)c(O)c2)[C@@H](OC(=O)c2cc(O)c(O)c(O)c2)[C@H]1OC(=O)c1cc(O)c(O)c(O)c1)c1cc(O)c(O)c(O)c1` [compound 10], the “inhibitory effect on CMG2-PA interaction (in words)” value (from here on “inhibitory effect”) in series [5] is recorded as “no inhibitory effect”.
On to `O=C(OC[C@@H](OC(=O)c1ccc(O)c(O)c1O)[C@@H]1O[C@H](OC(=O)c2ccc(O)c(O)c2O)[C@H](OC(=O)c2ccc(O)c(O)c2O)[C@H]1OC(=O)c1ccc(O)c(O)c1O)c1ccc(O)c(O)c1O` [compound 15, α-D-Galactofuranose pentakis(2,3,4-trihydroxybenzoate)], for which, in series [5], the IC50 was > 10000 nM.
Regarding `O=C(O[C@H]1OC[C@@H](OC(=O)c2ccc(O)c(O)c2O)[C@@H](OC(=O)c2ccc(O)c(O)c2O)[C@H]1OC(=O)c1ccc(O)c(O)c1O)c1ccc(O)c(O)c1O` [compound 22, α-D-Ribopiranose tetrakis(2,3,4-trihydroxybenzoate)], in series [5], the “inhibitory effect” value was “no inhibitory effect”.
The same measure, in the same setting: the entry for `O=C(O[C@@H]1OC[C@@H](OC(=O)c2ccc(O)c(O)c2O)[C@@H](OC(=O)c2ccc(O)c(O)c2O)[C@H]1OC(=O)c1ccc(O)c(O)c1O)c1ccc(O)c(O)c1O` [compound 23, β-D-Ribopiranose tetrakis(2,3,4-trihydroxybenzoate)] is “no inhibitory effect”; for `O=C(OC[C@H]1O[C@H](O[C@H]2[C@H](OC(=O)c3cc(O)c(O)c(O)c3)[C@@H](OC(=O)c3cc(O)c(O)c(O)c3)[C@H](OC(=O)c3cc(O)c(O)c(O)c3)O[C@@H]2COC(=O)c2cc(O)c(O)c(O)c2)[C@H](OC(=O)c2cc(O)c(O)c(O)c2)[C@@H](OC(=O)c2cc(O)c(O)c(O)c2)[C@@H]1OC(=O)c1cc(O)c(O)c(O)c1)c1cc(O)c(O)c(O)c1` [compound 25, β-D-Maltose octakis(3,4,5-trihydroxybenzoate)] it is “did not inhibit CMG2-PA interaction”.
`O=C(OC[C@H]1O[C@H](O[C@H]2O[C@H](COC(=O)c3cc(O)c(O)c(O)c3)[C@@H](OC(=O)c3cc(O)c(O)c(O)c3)[C@H](OC(=O)c3cc(O)c(O)c(O)c3)[C@H]2OC(=O)c2cc(O)c(O)c(O)c2)[C@@H](OC(=O)c2cc(O)c(O)c(O)c2)[C@@H](OC(=O)c2cc(O)c(O)c(O)c2)[C@@H]1OC(=O)c1cc(O)c(O)c(O)c1)c1cc(O)c(O)c(O)c1` [compound 27, α,α-D-Trehalose octakis(3,4,5-trihydroxybenzoate)]: the “inhibitory effect” value in series [5] is given as “did not inhibit CMG2-PA interaction”.
Regarding `O=C(OC[C@H]1O[C@H](O[C@H]2O[C@H](COC(=O)c3ccc(O)c(O)c3O)[C@@H](OC(=O)c3ccc(O)c(O)c3O)[C@H](OC(=O)c3ccc(O)c(O)c3O)[C@H]2OC(=O)c2ccc(O)c(O)c2O)[C@@H](OC(=O)c2ccc(O)c(O)c2O)[C@@H](OC(=O)c2ccc(O)c(O)c2O)[C@@H]1OC(=O)c1ccc(O)c(O)c1O)c1ccc(O)c(O)c1O` [compound 31, α,α-D-Trehalose octakis(2,3,4-trihydroxybenzoate)], the “inhibitory effect” value in series [5] is listed as “did not inhibit CMG2-PA interaction”.
Consider `CCCOC(=O)c1cc(O)c(O)c(O)c1` [propyl gallate], for which, in series [2] (concentrations up to 300 μM), the inhibitory activity result is recorded as “do not showed any inhibitory activity”.
